Laboratory results: ChEMBL document CHEMBL3603808, “Discovery and structure of a new inhibitor scaffold of the autophagy initiating kinase ULK1” (Bioorg Med Chem, 2015)
Active and inactive are the calls of the source. No cut-off for these calls is given here.

Assays:
[1] = molecular target: T1, Serine/threonine-protein kinase ULK1 (Homo sapiens, UniProt O75385); test: Inhibition of SUMO-tagged ULK1 (unknown origin) kinase domain expressed in KRX cells using [32P]-gamma-ATP and myelin basic protein substrate incubated for 7 mins; type: cell-based
T1 sequence (O75385 whole entry): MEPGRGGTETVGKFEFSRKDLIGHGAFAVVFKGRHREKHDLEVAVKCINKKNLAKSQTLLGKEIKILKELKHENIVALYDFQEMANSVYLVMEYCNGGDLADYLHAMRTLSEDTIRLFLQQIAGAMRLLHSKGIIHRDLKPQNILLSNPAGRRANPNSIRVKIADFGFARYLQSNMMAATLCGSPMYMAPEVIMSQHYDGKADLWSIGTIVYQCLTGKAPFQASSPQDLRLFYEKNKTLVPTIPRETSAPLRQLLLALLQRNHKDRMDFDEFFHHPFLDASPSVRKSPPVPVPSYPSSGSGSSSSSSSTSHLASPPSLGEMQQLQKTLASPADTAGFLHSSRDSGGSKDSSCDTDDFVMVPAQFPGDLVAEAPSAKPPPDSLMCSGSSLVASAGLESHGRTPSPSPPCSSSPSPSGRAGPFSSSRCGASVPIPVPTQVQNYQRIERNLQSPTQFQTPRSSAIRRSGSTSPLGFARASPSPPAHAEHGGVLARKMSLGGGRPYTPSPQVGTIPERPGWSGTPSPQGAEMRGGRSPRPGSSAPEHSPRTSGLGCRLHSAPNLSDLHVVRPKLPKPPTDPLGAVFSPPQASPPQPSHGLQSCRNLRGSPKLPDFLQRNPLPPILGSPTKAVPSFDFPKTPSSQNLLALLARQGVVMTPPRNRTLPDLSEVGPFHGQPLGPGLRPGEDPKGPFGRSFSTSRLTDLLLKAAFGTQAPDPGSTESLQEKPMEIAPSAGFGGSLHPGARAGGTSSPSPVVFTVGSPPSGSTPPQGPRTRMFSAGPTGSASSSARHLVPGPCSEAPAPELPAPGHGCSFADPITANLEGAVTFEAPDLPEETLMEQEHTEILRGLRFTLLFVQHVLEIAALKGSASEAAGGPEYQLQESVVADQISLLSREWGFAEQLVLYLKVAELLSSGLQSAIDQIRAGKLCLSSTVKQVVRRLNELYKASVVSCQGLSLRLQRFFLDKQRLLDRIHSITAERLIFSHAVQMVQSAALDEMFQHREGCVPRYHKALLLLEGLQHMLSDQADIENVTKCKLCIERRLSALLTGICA
Procedure, shortened: (§1)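 Enzyme at 5 nM with 50 µM cold ATP, 0.05 µCi/µl 32P-γ-ATP and 20 µM myelin basic protein as substrate. Reactions were spotted onto nitrocellulose, washed three times in 1% phosphoric acid, dried and imaged by phosphorimager. IC50 from curve fitting; duplicate.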

[2] = molecular target: T2, Serine/threonine-protein kinase ULK2 (Homo sapiens, UniProt Q8IYT8); test: Inhibition of SUMO-tagged ULK2 (unknown origin) kinase domain expressed in KRX cells using [32P]-gamma-ATP and myelin basic protein substrate incubated for 7 mins; type: single protein; procedure, shortened: as §1
T2 sequence (Q8IYT8 whole entry): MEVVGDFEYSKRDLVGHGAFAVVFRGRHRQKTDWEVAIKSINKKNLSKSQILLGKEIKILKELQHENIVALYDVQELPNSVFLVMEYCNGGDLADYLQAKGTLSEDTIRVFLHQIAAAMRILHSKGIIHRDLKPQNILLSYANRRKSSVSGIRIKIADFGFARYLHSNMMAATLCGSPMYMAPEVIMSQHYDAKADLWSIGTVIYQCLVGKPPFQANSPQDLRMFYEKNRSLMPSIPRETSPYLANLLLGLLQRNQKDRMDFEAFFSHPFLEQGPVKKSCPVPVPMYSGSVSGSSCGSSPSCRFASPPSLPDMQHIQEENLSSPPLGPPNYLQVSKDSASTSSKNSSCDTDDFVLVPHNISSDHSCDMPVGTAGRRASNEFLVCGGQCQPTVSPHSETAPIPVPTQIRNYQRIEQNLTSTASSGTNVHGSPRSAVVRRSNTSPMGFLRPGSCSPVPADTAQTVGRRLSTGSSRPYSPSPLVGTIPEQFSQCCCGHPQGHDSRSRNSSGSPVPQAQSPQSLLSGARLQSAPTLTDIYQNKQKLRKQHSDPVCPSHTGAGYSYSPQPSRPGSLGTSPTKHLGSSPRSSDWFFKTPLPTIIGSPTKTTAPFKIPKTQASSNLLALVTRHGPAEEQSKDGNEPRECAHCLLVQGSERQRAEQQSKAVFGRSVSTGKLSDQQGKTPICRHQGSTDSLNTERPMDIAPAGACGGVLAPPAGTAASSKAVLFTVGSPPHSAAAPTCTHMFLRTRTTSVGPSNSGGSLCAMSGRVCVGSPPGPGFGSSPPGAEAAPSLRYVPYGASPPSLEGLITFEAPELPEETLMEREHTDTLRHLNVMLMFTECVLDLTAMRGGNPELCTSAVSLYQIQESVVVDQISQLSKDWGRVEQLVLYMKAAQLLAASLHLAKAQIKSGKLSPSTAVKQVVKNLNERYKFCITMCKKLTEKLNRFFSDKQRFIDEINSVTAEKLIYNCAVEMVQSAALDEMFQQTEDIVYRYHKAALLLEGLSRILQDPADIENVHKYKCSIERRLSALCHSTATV

[3] = molecular target: T3, 3-phosphoinositide-dependent protein kinase 1 (Homo sapiens, UniProt O15530); test: Inhibition of recombinant PDK1 (unknown origin) using PDK1tide substrate incubated for 7 mins
T3 sequence (O15530 whole entry): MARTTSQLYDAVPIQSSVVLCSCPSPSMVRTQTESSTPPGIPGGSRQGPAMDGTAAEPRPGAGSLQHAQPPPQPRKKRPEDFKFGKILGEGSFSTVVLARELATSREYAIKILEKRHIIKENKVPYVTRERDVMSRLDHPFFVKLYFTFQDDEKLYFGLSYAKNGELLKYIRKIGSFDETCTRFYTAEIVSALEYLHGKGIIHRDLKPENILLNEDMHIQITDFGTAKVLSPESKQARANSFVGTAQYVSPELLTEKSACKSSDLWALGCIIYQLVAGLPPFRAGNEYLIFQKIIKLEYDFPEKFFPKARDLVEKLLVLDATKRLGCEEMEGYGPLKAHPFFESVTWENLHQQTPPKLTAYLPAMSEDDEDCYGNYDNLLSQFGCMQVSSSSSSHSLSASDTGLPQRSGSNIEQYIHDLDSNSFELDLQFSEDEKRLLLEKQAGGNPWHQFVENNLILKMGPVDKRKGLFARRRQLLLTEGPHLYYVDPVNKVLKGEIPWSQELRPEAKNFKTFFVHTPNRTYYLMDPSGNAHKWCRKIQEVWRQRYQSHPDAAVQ
Procedure, shortened: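 Recombinant PDK1 at 5 nM with 50 µM synthetic PDK1tide in 50 mM HEPES pH 7.5, 10 mM MgCl2, 1 mg/ml BSA, 0.02% Triton-X and 50 µM DTT. Stopped after 7 min by spotting onto nitrocellulose, washed three times in 1% phosphoric acid and phosphorimaged. IC50 from curve fitting; duplicate.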

HeLa = test: Inhibition of autophagy in human HeLa cells assessed as induction of LC3-I protein accumulation at 4 uM incubated for 24 hrs by immunoblotting method; type: functional, cell-based
Procedure, shortened: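 HeLa cells were grown in DMEM with 10% FBS to about 50% confluency, then given 4 µM compound or DMSO for 24 h. Cold-PBS wash, lysis in TBS pH 7.6 with 1% Triton-X, 0.2% SDS and protease/phosphatase inhibitors. Lysates were protein-normalized and immunoblotted for LC3-I/LC3-II, with actin as loading control.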

O=C(NCCCNc1nc(Nc2cccc(NC(=O)N3CCCC3)c2)ncc1I)c1cccs1 [BX-795]
IC50 [1]: 87 nM | IC50 [2]: 310 nM | IC50 [3]: 65 nM | Activity (HeLa): Active

O=C(NCCCNc1nc(Nc2cccc(CN3CCOCC3)c2)ncc1C1CC1)C1CCC1
IC50 [3]: 421 nM | Activity (HeLa): Active

O=C(NCCCNc1nc(Nc2cccc(NC(=O)N3CCCC3)c2)ncc1I)C1CC1
IC50 [1]: 67 nM | IC50 [2]: 200 nM | IC50 [3]: 56 nM | Activity (HeLa): Active
